Measurements gathered from unrelated publications.
Lines come from different studies, so protocols differ.
Cell line: MRC5
Effect on: cell growth or viability

COc1c2c(cc3c1OCO3)[C@]13C=C[C@H](OC)C[C@H]1N(C2)C[C@H]3OC(=O)c1cccc(C)c1  IC50 (WST-1): > 10 µM
CC(=O)O[C@H]1C(=O)[C@@]2(C)[C@H]([C@H](OC(=O)c3ccccc3)[C@]3(O)C[C@H](OC(=O)[C@H](O)[C@@H](NC(=O)c4ccccc4)c4ccccc4)C(C)=C1C3(C)C)[C@]1(OC(C)=O)CO[C@@H]1C[C@@H]2O  IC50 (SRB): 0.0141 µM
COc1cc2ccc(=O)oc2cc1OC  IC50 (MTT; 72 h): > 100 µM
Oc1ccccc1-c1n[nH]c(-c2ccccc2O)n1  IC50 (MTT; 72 h): > 100 µM
COc1ccc(C(=O)O[C@@H]2CN3Cc4c(cc5c(c4OC)OCO5)[C@@]24C=C[C@H](OC)C[C@@H]34)cc1  IC50 (WST-1): > 10 µM
CC(C)=CCC/C(C)=C/COc1ccc2ccc(=O)oc2c1  IC50 (MTT; 72 h): > 100 µM
O=C(/C=C/C=C/c1ccc2c(c1)OCO2)N1CCCCC1  IC50 (SRB): 136 µM
COc1cccc(C(=O)O[C@@H]2CN3Cc4c(cc5c(c4OC)OCO5)[C@@]24C=C[C@H](OC)C[C@@H]34)c1  IC50 (WST-1): > 10 µM
O=C([O-])c1ccc(-n2nc(-c3ccccc3O)nc2-c2ccccc2[O-])cc1.O=C([O-])c1ccc(-n2nc(-c3ccccc3O)nc2-c2ccccc2[O-])cc1.[Ti+4]  IC50 (MTT; 72 h): 25 µM
CCCCC/C=C/C(=O)CCc1ccc(O)c(OC)c1  IC50 (SRB): 18.5 µM
